Entries after “also recorded” stand apart in the source; their conditions may differ. Each block holds one compound with its values, some of them ahead of it.
What was measured:
PARP-1 = PARP-1 (Homo sapiens, UniProt P09874); test: PARP-1 inhibition assay; format: biochemical
Water solubility = format: physicochemical
wild-type DT40 cells = test: DT40 cell viability; format: cell-based, Chicken; details: 72 h, veliparib up to 10 μM
How it was run: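 Chicken DT40 B-cell lines from an academic lab. 200 cells per well, continuously exposed to a range of drug concentrations for 72 h, in triplicate. Viability read by ATP content: one-step luciferase reagent added, luminescence read after 5 min. Viability is the treated ATP level over untreated ATP level × 100, with untreated set to 100%. SD from n = 3.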

[1] = tested on: BRCA2-deficient DT40 cells; test: DT40 cell viability; format: cell-based, Chicken; details: 72 h
[2] = tested on: PARP-1-deficient DT40 cells; test: DT40 cell viability; format: cell-based, Chicken; details: 72 h, veliparib up to 10 μM

PARP-1, sequence (P09874 whole entry): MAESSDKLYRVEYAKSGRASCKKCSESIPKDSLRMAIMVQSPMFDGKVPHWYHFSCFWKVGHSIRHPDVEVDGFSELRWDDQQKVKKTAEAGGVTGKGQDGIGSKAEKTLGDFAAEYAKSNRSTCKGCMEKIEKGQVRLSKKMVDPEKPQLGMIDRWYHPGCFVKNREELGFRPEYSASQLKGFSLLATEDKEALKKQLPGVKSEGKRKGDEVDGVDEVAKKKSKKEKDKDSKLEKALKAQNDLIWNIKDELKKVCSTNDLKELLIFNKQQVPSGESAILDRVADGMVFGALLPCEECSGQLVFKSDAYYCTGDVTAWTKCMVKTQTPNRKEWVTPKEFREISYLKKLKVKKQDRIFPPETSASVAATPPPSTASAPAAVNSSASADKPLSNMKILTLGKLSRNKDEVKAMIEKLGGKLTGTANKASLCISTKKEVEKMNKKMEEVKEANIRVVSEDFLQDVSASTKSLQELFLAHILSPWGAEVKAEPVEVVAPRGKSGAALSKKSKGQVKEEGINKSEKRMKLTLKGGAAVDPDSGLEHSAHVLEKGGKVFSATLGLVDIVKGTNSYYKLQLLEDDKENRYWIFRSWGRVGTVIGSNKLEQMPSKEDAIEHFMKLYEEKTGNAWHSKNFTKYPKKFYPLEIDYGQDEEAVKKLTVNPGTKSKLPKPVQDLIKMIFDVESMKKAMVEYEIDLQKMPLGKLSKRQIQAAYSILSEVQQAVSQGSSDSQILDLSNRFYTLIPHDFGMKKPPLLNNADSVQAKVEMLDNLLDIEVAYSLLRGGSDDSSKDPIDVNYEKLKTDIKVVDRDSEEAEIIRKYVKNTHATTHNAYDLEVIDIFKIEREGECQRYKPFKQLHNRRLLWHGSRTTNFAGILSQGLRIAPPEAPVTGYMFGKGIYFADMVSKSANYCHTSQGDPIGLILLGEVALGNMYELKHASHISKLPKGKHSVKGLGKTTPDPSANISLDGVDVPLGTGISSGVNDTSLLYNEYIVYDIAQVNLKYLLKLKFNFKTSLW

PARP-1 inhibition, result in words (PARP-1): inactive
SMILES: CC1Cc2cc(N)cc(C(N)=O)c2O1 (stereo not shown) [Compound 15, 5-Amino-2-methyl-2,3-dihydrobenzofuran-7-carboxamide]

PARP-1 inhibition, result in words (PARP-1): Poor inhibition
SMILES: NC(=O)c1cccc2c1O/C(=C\c1ccccc1O)C2=O [Compound 55, (Z)-2-(2′-Hydroxybenzylidene)-3-oxo-2,3-dihydrobenzofuran-7-carboxamide]

PARP-1 inhibition, result in words (PARP-1): inactive
SMILES: Cc1cc2c(c(C(N)=O)c1)OC(C)C2 (stereo not shown) [Compound 13b, 2,5-Dimethyl-2,3-dihydrobenzofuran-7-carboxamide]

PARP-1 inhibition, result in words (PARP-1): inactive
SMILES: CC1Cc2cc([N+](=O)[O-])cc(C(N)=O)c2O1 (stereo not shown) [Compound 14, 2-Methyl-5-nitro-2,3-dihydrobenzofuran-7-carboxamide]

fold increase in inhibition (PARP-1; rac-28 vs rac-13a): 2 fold
SMILES: CC1Cc2c(N)ccc(C(N)=O)c2O1 (racemic) [rac-28, 4-Amino-2-methyl-2,3-dihydrobenzofuran-7-carboxamide]

fold improvement in potency (PARP-1; 58 vs core 36): 30 fold
SMILES: NC(=O)c1cccc2c1O/C(=C\c1ccc(O)c(O)c1)C2=O [Compound 58, (Z)-2-(3′,4′-Dihydroxybenzylidene)-3-oxo-2,3-dihydrobenzofuran-7-carboxamide]

fold more potent (PARP-1; rac-13c vs 13a): 4 fold
SMILES: CC1Cc2cc(F)cc(C(N)=O)c2O1 (racemic) [rac-13c, 5-Fluoro-2-methyl-2,3-dihydrobenzofuran-7-carboxamide]

fold more potent (PARP-1; 20 vs initial lead 3): ~5 fold
SMILES: NC(=O)c1cc(F)cc2c1OCC2 [Compound 20, 5-Fluoro-2,3-dihydrobenzofuran-7-carboxamide]

Continued, compound first:

SMILES: NC(=O)c1cccc2c1O/C(=C\c1ccc(OCCN3CCOCC3)cc1)C2=O [Compound 65, (Z)-2-[4′-(2-Morpholin-4-ylethoxy)benzylidene]-3-oxo-2,3-dihydrobenzofuran-7-carboxamide]
fold less potent (PARP-1; 65 vs 64): 4 fold

SMILES: NC(=O)c1cccc2c1O/C(=C\c1ccc(OCCCN3CCOCC3)cc1)C2=O [Compound 67, (Z)-2-[4′-(3-Morpholin-4-ylpropoxy)benzylidene]-3-oxo-2,3-dihydrobenzofuran-7-carboxamide]
times more potent (PARP-1; 67 vs ethyl analogue 65): ~3 times

SMILES: COc1ccc(/C=C2\Oc3c(C(N)=O)cccc3C2=O)cc1 [Compound 54, (Z)-2-(4′-Methoxybenzylidene)-3-oxo-2,3-dihydrobenzofuran-7-carboxamide]
fold reduced inhibitory activity (PARP-1; 54 vs 57): 4 fold

SMILES: NC(=O)c1cccc2c1O/C(=C\c1cc(O)ccc1O)C2=O [Compound 61, (Z)-2-(2′,5′-Dihydroxybenzylidene)-3-oxo-2,3-dihydrobenzofuran-7-carboxamide]
PARP-1 inhibition, result in words (PARP-1): poor inhibition; also recorded: complete loss of potency

SMILES: NC(=O)c1cccc2c1O/C(=C\c1ccc(OCC(=O)N3CCOCC3)cc1)C2=O [Compound 68, (Z)-2-[4′-(2-Morpholin-4-yl-2-oxoethoxy)benzylidene]-3-oxo-2,3-dihydrobenzofuran-7-carboxamide]
fold improvement in potency (PARP-1; 68 vs 65): 9 fold

SMILES: NC(=O)c1cccc2c1O/C(=C\c1cc(O)cc(O)c1)C2=O [Compound 60, (Z)-2-(3′,5′-Dihydroxybenzylidene)-3-oxo-2,3-dihydrobenzofuran-7-carboxamide]
PARP-1 inhibition, result in words (PARP-1): poor inhibition; also recorded: complete loss of potency

SMILES: CN1CCN(CCS(=O)(=O)Nc2ccc(/C=C3\Oc4c(C(N)=O)cccc4C3=O)cc2)CC1 [Compound 72, (Z)-2-{4-[2-(4-Methylpiperazin-1-yl)ethanesulfonylamino]benzylidene}-3-oxo-2,3-dihydrobenzofuran-7-carboxamide]
water solubility, result in words (Water solubility): water-soluble

SMILES: CN1CCN(CCOc2ccc(/C=C3\Oc4c(C(N)=O)cccc4C3=O)cc2)CC1 [Compound 66, (Z)-2-{4′-[2-(4-Methylpiperazin-1-yl)ethoxy]benzylidene}-3-oxo-2,3-dihydrobenzofuran-7-carboxamide]
cytotoxicity, result in words (wild-type DT40 cells): minimally cytotoxic
cytotoxicity, result in words [1]: selective cytotoxicity; also recorded: selectively killed; also recorded: selectively active
cytotoxicity, result in words [2]: minimally cytotoxic
water solubility, result in words (Water solubility): water-soluble
